Measurements as given in ChEMBL document CHEMBL3779864, “Dual Alleviation of Acute and Neuropathic Pain by Fused Opioid Agonist-Neurokinin 1 Antagonist Peptidomimetics” (ACS Med Chem Lett, 2015).
The source made the active and inactive calls. No cut-off for these calls is given here.

Experiments:
Rattus norvegicus [1] = species on record: Rattus norvegicus; assay: Antinociceptive activity in Wistar rat model of chronic constriction injury-induced neuropathic pain assessed as reduction in allodynia at 1 nmol, it QD for 6 consecutive days by von Frey test; format: functional, organism-based
Summary of the method: (§1)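 Rats with chronic constriction injury of the sciatic nerve, dosed intrathecally once daily for 6 consecutive days starting day 7 post-CCI. Allodynia measured by von Frey, hyperalgesia by cold plate. Doses: morphine 3.5 nmol, hybrids 0.8 or 1 nmol. Compared with vehicle-treated CCI rats and with morphine-treated CCI rats.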

Rattus norvegicus [2] = species on record: Rattus norvegicus; assay: Antinociceptive activity in naive Wistar rat at 10 nmol, it after 30 mins by tail flick test analysis; format: functional, organism-based
Summary of the method: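 Naïve rats dosed intrathecally, compared with vehicle-treated naïve rats. Tail-flick latency read 30 min after administration.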

[3] = biological target: Delta-type opioid receptor (Rattus norvegicus, UniProt P33533); assay: Displacement of [3H]DSLET from delta opioid receptor in rat brain membrane after 2 hrs; format: cell membranes
Sequence of Delta-type opioid receptor (Rattus norvegicus, UniProt P33533) (P33533 whole entry): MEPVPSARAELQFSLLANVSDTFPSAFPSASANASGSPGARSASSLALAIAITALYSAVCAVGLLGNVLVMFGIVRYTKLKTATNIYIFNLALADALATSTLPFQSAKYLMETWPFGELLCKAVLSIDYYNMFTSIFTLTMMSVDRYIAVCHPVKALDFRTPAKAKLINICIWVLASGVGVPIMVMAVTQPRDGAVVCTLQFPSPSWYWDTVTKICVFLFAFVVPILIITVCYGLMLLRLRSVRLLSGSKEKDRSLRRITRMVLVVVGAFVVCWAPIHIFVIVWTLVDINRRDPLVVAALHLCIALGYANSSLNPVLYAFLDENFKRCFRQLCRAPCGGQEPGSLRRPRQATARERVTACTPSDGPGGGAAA
Summary of the method: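 Rat brain membranes, with [3H]DSLET as the DOR radioligand, measured as displacement binding. Values are means of 3–4 experiments.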

Rattus norvegicus [4] = species on record: Rattus norvegicus; assay: Antinociceptive activity in Wistar rat model of chronic constriction injury-induced neuropathic pain assessed as reduction in allodynia at 3.5 nmol, it QD for 6 consecutive days by von Frey test; format: functional, organism-based; summary of the method: as §1
Rattus norvegicus [5] = species on record: Rattus norvegicus; assay: Antinociceptive activity in Wistar rat model of chronic constriction injury-induced neuropathic pain assessed as reduction in allodynia at 0.8 to 3.5 nmol after 30 mins by von Frey test; format: functional, organism-based
Summary of the method: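 Rats underwent chronic constriction injury of the sciatic nerve. Seven days later, drug was given intrathecally as single injections at increasing doses. Allodynia was read by von Frey test 30 min after dosing and compared with vehicle-treated CCI rats.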

Mu-type opioid receptor [6] = biological target: Mu-type opioid receptor (Cavia porcellus, UniProt P97266); assay: Agonist activity at mu opioid receptor in guinea pig ileum assessed as inhibition of electrically-stimulated muscle contraction; format: tissue-based
Sequence of Mu-type opioid receptor (Cavia porcellus, UniProt P97266) (P97266 whole entry): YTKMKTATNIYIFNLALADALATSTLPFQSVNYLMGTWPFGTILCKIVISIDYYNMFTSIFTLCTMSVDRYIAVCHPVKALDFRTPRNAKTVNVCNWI
Summary of the method: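 Guinea pig ileum preparation used as the MOR-representative functional assay. Values are means of 3–4 experiments.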

[7] = biological target: Delta-type opioid receptor (Mus musculus, UniProt P32300); assay: Agonist activity at delta opioid receptor in mouse vas deferens assessed as inhibition of electrically-stimulated muscle contraction; format: tissue-based
Sequence of Delta-type opioid receptor (Mus musculus, UniProt P32300) (P32300 whole entry): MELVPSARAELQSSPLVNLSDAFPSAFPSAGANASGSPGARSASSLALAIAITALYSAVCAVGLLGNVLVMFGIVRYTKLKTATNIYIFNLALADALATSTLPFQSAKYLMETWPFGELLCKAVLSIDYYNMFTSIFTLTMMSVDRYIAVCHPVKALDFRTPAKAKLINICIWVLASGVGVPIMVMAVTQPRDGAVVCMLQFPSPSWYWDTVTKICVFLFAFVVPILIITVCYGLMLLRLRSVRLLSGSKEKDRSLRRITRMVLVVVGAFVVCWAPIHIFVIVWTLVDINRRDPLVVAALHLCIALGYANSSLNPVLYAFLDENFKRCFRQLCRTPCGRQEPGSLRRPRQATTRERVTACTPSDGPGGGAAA
Summary of the method: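 Electrically stimulated mouse vas deferens, a DOR-representative tissue assay. Means of 3–4 experiments.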

Rattus norvegicus [8] = species on record: Rattus norvegicus; assay: Antinociceptive activity in Wistar rat model of chronic constriction injury-induced neuropathic pain assessed as reduction in hyperalgesia at 0.8 to 3.5 nmol after 30 mins by cold plate test; format: functional, organism-based
Summary of the method: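 Rats underwent chronic constriction injury of the sciatic nerve. Seven days later, drug was given intrathecally as single injections at increasing doses. Hyperalgesia was read by cold plate test 30 min after dosing and compared with vehicle-treated CCI rats.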

Rattus norvegicus [9] = species on record: Rattus norvegicus; assay: Antinociceptive activity in Wistar rat model of chronic constriction injury-induced neuropathic pain assessed as reduction in hyperalgesia at 1 nmol, it QD for 6 consecutive days measured on day-4 and day-5 by cold plate test relative to morphine; format: functional, organism-based; summary of the method: as §1
Rattus norvegicus [10] = species on record: Rattus norvegicus; assay: Potency index, ratio of antinociceptive activity of compound at 8 to 10 nmol, it to antinociceptive activity of morphine at 35 nmol, it in naive Wistar rat after 30 mins; format: functional
Rattus norvegicus [11] = assay: Antinociceptive activity in Wistar rat model of chronic constriction injury-induced neuropathic pain assessed as reduction in hyperalgesia at 3.5 nmol dosed on day7 after tolerance development with compound13 dosed at 1 nmol, it QD for 6 days by cold plate test; format: functional, organism-based
Summary of the method: (§2)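 Cross-tolerance design in CCI rats: intrathecal dosing once daily for 6 days from day 7 post-CCI (morphine 3.5 nmol, hybrids 0.8 or 1 nmol). On day 7 of dosing (day 14 post-CCI), morphine-tolerant rats received a single hybrid dose and hybrid-tolerant rats received morphine 3.5 nmol. Read by von Frey or cold plate and compared with pretest, day 1 and day 6.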

Rattus norvegicus [12] = assay: Antinociceptive activity in Wistar rat model of chronic constriction injury-induced neuropathic pain assessed as reduction in allodynia at 1 nmol dosed on day7 after tolerance development with morphine dosed at 3.5 nmol, it QD for 6 days by von Frey test; format: functional, organism-based; summary of the method: as §2
Rattus norvegicus [13] = assay: Antinociceptive activity in Wistar rat model of chronic constriction injury-induced neuropathic pain assessed as reduction in hyperalgesia at 1 nmol dosed on day7 after tolerance development with morphine dosed at 3.5 nmol, it QD for 6 days by cold plate test; format: functional, organism-based; summary of the method: as §2
Rattus norvegicus [14] = species on record: Rattus norvegicus; assay: Antinociceptive activity in Wistar rat model of chronic constriction injury-induced neuropathic pain assessed as reduction in hyperalgesia at 1 nmol, it QD for 6 consecutive days by cols plate test; format: functional, organism-based; summary of the method: as §1
Mu-type opioid receptor [15] = biological target: Mu-type opioid receptor (Rattus norvegicus, UniProt P33535); assay: Displacement of [3H]DAMGO from mu opioid receptor in rat brain membrane after 2 hrs; format: cell membranes
Sequence of Mu-type opioid receptor (Rattus norvegicus, UniProt P33535) (P33535 whole entry): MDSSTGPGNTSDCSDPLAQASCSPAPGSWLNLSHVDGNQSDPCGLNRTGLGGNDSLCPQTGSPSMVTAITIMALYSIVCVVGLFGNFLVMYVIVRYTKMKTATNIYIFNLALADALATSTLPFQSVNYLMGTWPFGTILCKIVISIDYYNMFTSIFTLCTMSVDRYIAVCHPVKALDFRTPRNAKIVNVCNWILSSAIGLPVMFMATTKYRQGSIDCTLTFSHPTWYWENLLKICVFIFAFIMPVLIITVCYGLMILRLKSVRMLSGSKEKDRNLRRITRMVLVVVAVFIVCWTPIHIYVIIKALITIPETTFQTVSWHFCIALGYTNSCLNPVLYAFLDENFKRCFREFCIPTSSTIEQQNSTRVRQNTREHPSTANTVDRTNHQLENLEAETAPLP
Summary of the method: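 Rat brain membranes, with [3H]DAMGO as the MOR radioligand, measured as displacement binding. Values are means of 3–4 experiments.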

Rattus norvegicus [16] = assay: Potency index, ratio of antiallodynic effect of compound to antiallodynic effect of morphine in it dosed naive Wistar rat at 0.8 to 3.5 nmol after 30 mins by cold plate test; format: functional
Substance-P receptor = Substance-P receptor (Homo sapiens, UniProt P25103); assay: Displacement of [3H]SP from human NK1 receptor transfected in CHO cells by liquid scintillation counting method; format: cell-based
Sequence of Substance-P receptor (P25103 whole entry): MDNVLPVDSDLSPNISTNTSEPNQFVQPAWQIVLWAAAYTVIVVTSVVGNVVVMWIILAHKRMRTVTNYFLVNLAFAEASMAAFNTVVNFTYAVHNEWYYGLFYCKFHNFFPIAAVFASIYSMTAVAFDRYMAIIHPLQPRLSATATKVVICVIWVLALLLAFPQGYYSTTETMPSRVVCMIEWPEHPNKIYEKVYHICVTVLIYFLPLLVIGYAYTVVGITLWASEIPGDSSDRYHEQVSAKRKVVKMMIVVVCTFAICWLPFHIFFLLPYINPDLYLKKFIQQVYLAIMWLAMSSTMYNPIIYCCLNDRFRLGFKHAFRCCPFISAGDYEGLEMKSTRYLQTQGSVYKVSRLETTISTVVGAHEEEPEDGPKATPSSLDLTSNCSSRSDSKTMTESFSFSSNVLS
Summary of the method: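 hNK1 receptor expressed in CHO cells, measured as [3H]SP displacement. Values are means of 3–4 experiments.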

Rattus norvegicus [17] = species on record: Rattus norvegicus; assay: Antinociceptive activity in Wistar rat model of chronic constriction injury-induced neuropathic pain assessed as reduction in hyperalgesia at 3.5 nmol, it QD for 6 consecutive days by cols plate test; format: functional, organism-based; summary of the method: as §1
Rattus norvegicus [18] = species on record: Rattus norvegicus; assay: Antinociceptive activity in naive Wistar rat at 35 nmol, it after 2 hrs by tail flick test analysis; format: functional, organism-based
Rattus norvegicus [19] = assay: Antinociceptive activity in Wistar rat model of chronic constriction injury-induced neuropathic pain assessed as reduction in hyperalgesia at 3.5 nmol dosed on day7 after tolerance development with compound12 dosed at 0.8 nmol, it QD for 6 days by cold plate test; format: functional, organism-based; summary of the method: as §2
Rattus norvegicus [20] = assay: Antinociceptive activity in it dosed naive Wistar rat after 30 mins by tail flick test analysis; format: functional, organism-based
Summary of the method: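 Naïve rats were dosed intrathecally at several doses. Tail-flick latency was read 30 min after dosing and compared with vehicle-treated naïve rats.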

Rattus norvegicus [21] = species on record: Rattus norvegicus; assay: Antinociceptive activity in Wistar rat model of chronic constriction injury-induced neuropathic pain assessed as reduction in allodynia at 0.8 nmol, it QD for 6 consecutive days by von Frey test; format: functional, organism-based
Summary of the method: (§3)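 Starting day 7 after sciatic nerve CCI, rats got 0.8 nmol i.t. once daily for 6 consecutive days. Allodynia was read by von Frey and hyperalgesia by cold plate. Comparisons were against vehicle-treated CCI rats and against rats given morphine 3.5 nmol i.t. on the same schedule.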

Rattus norvegicus [22] = species on record: Rattus norvegicus; assay: Antinociceptive activity in Wistar rat model of chronic constriction injury-induced neuropathic pain assessed as reduction in hyperalgesia at 0.8 nmol, it QD for 6 consecutive days by cols plate test; format: functional, organism-based; summary of the method: as §3
Rattus norvegicus [23] = species on record: Rattus norvegicus; assay: Antinociceptive activity in Wistar rat model of chronic constriction injury-induced neuropathic pain assessed as reduction in hyperalgesia at 0.8 nmol, it QD for 6 consecutive days measured on day-4 and day-5 by cold plate test relative to morphine; format: functional, organism-based; summary of the method: as §3
Rattus norvegicus [24] = assay: Antinociceptive activity in Wistar rat model of chronic constriction injury-induced neuropathic pain assessed as reduction in hyperalgesia at 0.8 nmol dosed on day7 after tolerance development with morphine dosed at 3.5 nmol, it QD for 6 days by cold plate test; format: functional, organism-based
Summary of the method: (§4)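 Rats with sciatic nerve CCI got morphine 3.5 nmol i.t. once daily for 6 days, starting day 7 after CCI. On day 7 of repeated dosing (day 14 after CCI) they received a single i.t. dose of 0.8 nmol. Allodynia was read by von Frey and hyperalgesia by cold plate. Each was compared with pretest, with day 6 and with day 1 of dosing.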

Rattus norvegicus [25] = species on record: Rattus norvegicus; assay: Antinociceptive activity in naive Wistar rat at 8 nmol, it after 2 hrs by tail flick test analysis; format: functional, organism-based
Summary of the method: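 Naïve rats got an intrathecal dose. The tail-flick response was followed over time up to 2 h after dosing.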

Rattus norvegicus [26] = assay: Antinociceptive activity in Wistar rat model of chronic constriction injury-induced neuropathic pain assessed as reduction in allodynia at 0.8 nmol dosed on day7 after tolerance development with morphine dosed at 3.5 nmol, it QD for 6 days by von Frey test; format: functional, organism-based; summary of the method: as §4

Row | SMILES | Ki [3] [nM] | Activity (Rattus norvegicus [4]) | Activity (Rattus norvegicus [5]) | IC50 (Mu-type opioid receptor [6]) [nM] | IC50 [7] [nM] | Activity (Rattus norvegicus [8]) | Ratio (Rattus norvegicus [10]) | Ki (Mu-type opioid receptor [15]) [nM] | Ki (Substance-P receptor) [nM] | other results
1 | Cc1cc(O)cc(C)c1C[C@H](N)C(=O)N[C@H](CCCNC(=N)N)C(=O)N[C@H]1Cc2ccccc2CN(CCC(=O)N(C)[C@@H]2CCN(C(=O)c3cc(C(F)(F)F)cc(C(F)(F)F)c3)C[C@@H]2c2ccccc2)C1=O | 11.2 | inactive | Active | 13 | 12.6 | Active | 3.5 | 1.82 | 1.4 | Activity (Rattus norvegicus [1]): inactive; Activity (Rattus norvegicus [2]): Active; Activity (Rattus norvegicus [9]): Active; Activity (Rattus norvegicus [11]): Active; Activity (Rattus norvegicus [12]): Active; Activity (Rattus norvegicus [13]): Active; Activity (Rattus norvegicus [14]): inactive; Ratio (Rattus norvegicus [16]): 3.5
2 | Cc1cc(O)cc(C)c1C[C@H](N)C(=O)N[C@H](CCCNC(=N)N)C(=O)N[C@@H](Cc1ccccc1)C(=O)N[C@@H](CCCCN)CC(=O)N1CC[C@@H](C(=O)N(C)Cc2cc(C(F)(F)F)cc(C(F)(F)F)c2)[C@H](c2ccccc2)C1 | > 1000 | – | – | 538 | 1660 | – | – | 20.2 | 2.2 | –
3 | Cc1cc(O)cc(C)c1C[C@H](N)C(=O)N[C@H](CCCNC(=N)N)C(=O)N[C@@H](Cc1ccccc1)C(=O)N[C@@H](CCCCN)C(=O)N1CCN([C@@H]2CCN(C(=O)c3cc(C(F)(F)F)cc(C(F)(F)F)c3)C[C@@H]2c2ccccc2)CC1 | 533 | – | – | 137 | 384 | – | – | 9.91 | 0.99 | –
4 | Cc1cc(O)cc(C)c1C[C@H](N)C(=O)N[C@H](CCCNC(=N)N)C(=O)N[C@@H](Cc1ccccc1)C(=O)N[C@@H](CCCCN)CC(N)=O | 290 | – | – | 5.9 | 7.7 | – | – | 0.187 | – | –
5 | Cc1cc(O)cc(C)c1C[C@H](N)C(=O)N[C@H](CCCNC(=N)N)C(=O)N[C@H]1Cc2ccccc2CN(CCC(=O)N2CC[C@@H](C(=O)N(C)Cc3cc(C(F)(F)F)cc(C(F)(F)F)c3)[C@H](c3ccccc3)C2)C1=O | 7.07 | – | – | 30.1 | 10.3 | – | – | 3.07 | 1.9 | –
6 | CN1CC[C@]23c4c5ccc(O)c4O[C@H]2[C@@H](O)C=C[C@H]3[C@H]1C5 [MORPHINE] | – | inactive | Active | – | – | Active | 3.5 | – | – | Activity (Rattus norvegicus [17]): Active; Activity (Rattus norvegicus [18]): Active; Activity (Rattus norvegicus [19]): Active
7 | CN[C@@H]1CCN(C(=O)c2cc(C(F)(F)F)cc(C(F)(F)F)c2)C[C@@H]1c1ccccc1 | – | inactive | Active | – | – | Active | – | – | – | Activity (Rattus norvegicus [20]): inactive
8 | Cc1cc(O)cc(C)c1C[C@H](N)C(=O)N[C@H](CCCNC(=N)N)C(=O)N[C@@H](Cc1ccccc1)C(=O)N[C@@H](CCCCN)C(=O)N1CC[C@@H](C(=O)N(C)Cc2cc(C(F)(F)F)cc(C(F)(F)F)c2)[C@H](c2ccccc2)C1 | 339 | – | – | 658 | 349 | – | – | 39.8 | 1.2 | –
9 | Cc1cc(O)cc(C)c1C[C@H](N)C(=O)N[C@H](CCCNC(=N)N)C(=O)N[C@H]1Cc2ccccc2CN(CCC(=O)N2CCN([C@@H]3CCN(C(=O)c4cc(C(F)(F)F)cc(C(F)(F)F)c4)C[C@@H]3c3ccccc3)CC2)C1=O | 10.6 | inactive | Active | 20.3 | 14.1 | Active | 3.5 | 1.18 | 1.4 | Activity (Rattus norvegicus [21]): inactive; Activity (Rattus norvegicus [22]): Active; Activity (Rattus norvegicus [23]): Active; Activity (Rattus norvegicus [11]): Active; Activity (Rattus norvegicus [24]): Active; Activity (Rattus norvegicus [25]): Active; Activity (Rattus norvegicus [26]): Active; Ratio (Rattus norvegicus [16]): 3.5
10 | Cc1cc(O)cc(C)c1C[C@H](N)C(=O)N[C@H](CCCNC(=N)N)C(=O)N[C@@H](Cc1ccccc1)C(=O)N[C@@H](CCCCN)C(=O)N(C)[C@@H]1CCN(C(=O)c2cc(C(F)(F)F)cc(C(F)(F)F)c2)C[C@@H]1c1ccccc1 | > 1000 | – | – | 70.2 | 814 | – | – | 54 | 1.1 | –
